From ChEMBL document CHEMBL2311525, “Design, synthesis, and pharmacological properties of new heteroarylpyridine/heteroarylpyrimidine derivatives as CB(2) cannabinoid receptor partial agonists” (J Med Chem, 2013)

Legend:
[1] = target: T1, Cannabinoid receptor 2 (Homo sapiens, UniProt P34972); experiment: Displacement of [3H]CP-55,940 from human recombinant CB2 receptor expressed in CHO cell membranes at 1 to 10000 nM after 60 mins by scintillation counting analysis
Method in brief: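 Membranes from CHO cells expressing hCB2, spun at 100000g, in 50 mM Tris-HCl with 0.5% BSA, 5 mM MgCl2 and 1 mM EDTA, pH 7.4. Incubated with 0.5 nM [3H]CP-55,940 and compound at 1 nM–10 μM for 60 min at 30 °C. Filtered on GF/C and counted. Ki by Cheng–Prusoff, n = 4.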

[2] = target: T2, Cannabinoid receptor 1 (Homo sapiens, UniProt P21554); experiment: Displacement of [3H]CP-55,940 from human recombinant CB1 receptor expressed in CHO cell membranes at 1 to 10000 nM after 90 mins by scintillation counting analysis
T2 sequence (P21554 whole entry): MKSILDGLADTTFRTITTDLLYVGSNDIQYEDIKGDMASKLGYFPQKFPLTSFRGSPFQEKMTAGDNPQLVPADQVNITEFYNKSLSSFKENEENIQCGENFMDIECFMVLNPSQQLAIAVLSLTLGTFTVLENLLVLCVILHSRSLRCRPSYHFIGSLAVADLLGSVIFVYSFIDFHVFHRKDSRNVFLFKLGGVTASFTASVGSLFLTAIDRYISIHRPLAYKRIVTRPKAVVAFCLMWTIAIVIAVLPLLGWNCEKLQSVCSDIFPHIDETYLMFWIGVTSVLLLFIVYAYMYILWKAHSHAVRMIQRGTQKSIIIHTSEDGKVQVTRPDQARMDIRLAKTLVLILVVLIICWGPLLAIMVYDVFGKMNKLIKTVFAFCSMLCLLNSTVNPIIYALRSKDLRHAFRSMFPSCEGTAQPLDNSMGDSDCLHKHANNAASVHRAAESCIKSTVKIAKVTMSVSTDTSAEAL
Method in brief: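 Membranes from CHO cells expressing hCB1, spun at 100000g, in 50 mM Tris-HCl with 0.5% BSA, 5 mM MgCl2 and 2.5 mM EDTA, pH 7.4. Incubated with 0.5 nM [3H]CP-55,940 and compound at 1 nM–10 μM for 90 min at 30 °C. Filtered on GF/C and counted. Ki by Cheng–Prusoff, n = 4.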

[3] = target: T3, Cannabinoid receptor 2 (Rattus norvegicus) (UniProt Q9QZN9); experiment: Displacement of [3H]CP-55,940 from Sprague-Dawley rat spleen CB2 receptor at 1 to 10000 nM by scintillation counting analysis
T3 sequence (whole entry): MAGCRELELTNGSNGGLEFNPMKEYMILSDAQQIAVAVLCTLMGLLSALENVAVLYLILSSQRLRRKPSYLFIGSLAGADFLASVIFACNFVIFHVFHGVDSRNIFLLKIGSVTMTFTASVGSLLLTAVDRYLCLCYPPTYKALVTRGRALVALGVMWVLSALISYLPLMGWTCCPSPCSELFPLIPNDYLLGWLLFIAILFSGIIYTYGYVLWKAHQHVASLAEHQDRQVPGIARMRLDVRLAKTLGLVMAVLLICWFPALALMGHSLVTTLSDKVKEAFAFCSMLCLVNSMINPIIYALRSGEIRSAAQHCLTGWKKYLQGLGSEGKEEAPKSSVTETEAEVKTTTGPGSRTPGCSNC
Method in brief: (§1)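 Male Sprague-Dawley rat spleen membranes, prepared by spinning at 2000g and then 40000g, in 50 mM Tris-HCl with 1 mM EDTA, 3 mM MgCl2 and 0.5% fatty-acid-free BSA, pH 7.4. Incubated with 0.5 nM [3H]CP-55,940, 80 μg protein/100 μL and test compound at 1 nM–10 μM. Filtered on GF/C. Ki by Cheng–Prusoff, n = 4.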

[4] = target: Cannabinoid receptor 1 (Rattus norvegicus) (UniProt P20272); experiment: Displacement of [3H]CP-55,940 from Sprague-Dawley rat brain CB1 receptor at 1 to 10000 nM by scintillation counting analysis
Chain of Cannabinoid receptor 1 (Rattus norvegicus) (P20272 whole entry): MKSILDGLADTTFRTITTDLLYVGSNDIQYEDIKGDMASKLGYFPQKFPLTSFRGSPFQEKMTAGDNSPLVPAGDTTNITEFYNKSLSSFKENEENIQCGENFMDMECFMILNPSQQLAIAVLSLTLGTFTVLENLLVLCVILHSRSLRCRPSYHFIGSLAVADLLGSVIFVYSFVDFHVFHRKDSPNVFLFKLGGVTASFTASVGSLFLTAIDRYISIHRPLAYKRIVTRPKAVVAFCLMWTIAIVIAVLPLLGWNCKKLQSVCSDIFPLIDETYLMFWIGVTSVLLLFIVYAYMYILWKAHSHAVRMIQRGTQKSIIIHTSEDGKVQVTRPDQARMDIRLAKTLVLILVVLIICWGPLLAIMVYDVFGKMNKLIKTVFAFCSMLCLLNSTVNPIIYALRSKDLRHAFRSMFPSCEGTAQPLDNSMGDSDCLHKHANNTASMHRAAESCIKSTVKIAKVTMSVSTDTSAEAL
Method in brief: as §1, with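 “rat brain” for “rat spleen”, “with 1.0” for “with 0.5”, “[3H]CP-55,940, 40” for “[3H]CP-55,940, 80”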

[5] = target: T1, Cannabinoid receptor 2; experiment: Displacement of [3H]CP-55,940 from human recombinant CB2 receptor expressed in CHO cell membranes after 60 mins by scintillation counting analysis
[6] = target: T4, Cannabinoid receptor 2 (Rattus norvegicus, UniProt Q9QZN9); experiment: Displacement of [3H]CP-55,940 from Sprague-Dawley rat spleen CB2 receptor by scintillation counting analysis
T4 sequence (Q9QZN9 whole entry): T3 sequence (whole entry)
Method in brief: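 Male Sprague-Dawley rat spleen membranes, prepared by spinning at 2000g and then 40000g, in 50 mM Tris-HCl with 1 mM EDTA, 3 mM MgCl2 and 0.5% fatty-acid-free BSA, pH 7.4. Filtered on GF/C.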

[7] = target: T2, Cannabinoid receptor 1; experiment: Displacement of [3H]CP-55,940 from human recombinant CB1 receptor expressed in CHO cell membranes after 90 mins by scintillation counting analysis
[8] = target: Cannabinoid receptor 1 (Rattus norvegicus, UniProt P20272); experiment: Displacement of [3H]CP-55,940 from Sprague-Dawley rat brain CB1 receptor by scintillation counting analysis
Chain of Cannabinoid receptor 1 (Rattus norvegicus, UniProt P20272) (P20272 whole entry): as above
Method in brief: as §1, with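 “rat brain” for “rat spleen”, “with 1.0” for “with 0.5”, “[3H]CP-55,940, 40” for “[3H]CP-55,940, 80”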

[9] = target: T1, Cannabinoid receptor 2; experiment: Agonist activity at human CB2 receptor expressed in CHO cells assessed as forskolin-stimulated [3H]cyclic-AMP accumulation by scintillation counting analysis relative to WIN 55,212-2; assay type: functional, cell-based
Method in brief: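 CHO cells stably expressing human CB2, 1 × 10^6 cells/assay, in buffered saline (10 mM MgCl2, 5 mM glucose, 5 mM HEPES, pH 7.4, 37 °C) with 0.5 mM Ro 20-1724. Preincubated 10 min at 37 °C, then tested with 1 μM forskolin. Stopped with cold 6% TCA and ether-extracted. cAMP read by [3H]cAMP competition binding to beef adrenal binding protein with charcoal separation.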

[10] = target: T1, Cannabinoid receptor 2; experiment: Agonist activity at human CB2 receptor expressed in CHO cells assessed as forskolin-stimulated [3H]cyclic-AMP accumulation by scintillation counting analysis; assay type: functional, cell-based
[11] = species: Homo sapiens; experiment: Selectivity ratio of Ki for CB1 receptor (unknown origin) to Ki for CB2 receptor (unknown origin)

T1 sequence (P34972 whole entry): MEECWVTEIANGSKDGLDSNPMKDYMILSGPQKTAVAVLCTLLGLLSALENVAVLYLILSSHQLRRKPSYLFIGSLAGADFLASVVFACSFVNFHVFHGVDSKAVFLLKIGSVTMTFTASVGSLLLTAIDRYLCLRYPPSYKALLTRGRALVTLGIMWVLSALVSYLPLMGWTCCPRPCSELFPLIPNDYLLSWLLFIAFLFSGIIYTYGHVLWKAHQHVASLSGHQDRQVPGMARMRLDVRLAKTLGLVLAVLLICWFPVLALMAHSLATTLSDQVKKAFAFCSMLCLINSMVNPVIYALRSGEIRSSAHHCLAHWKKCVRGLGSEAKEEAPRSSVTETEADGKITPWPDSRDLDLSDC

| Structure (SMILES) | inhibition [1] [%] | inhibition [2] [%] | inhibition [3] [%] | inhibition [4] [%] | Ki [5] [µM] | Ki [6] [µM] | Ki [7] [µM] | Ki [8] [µM] | Emax [9] [%] | EC50 [10] [µM] | Ratio Ki [11] |
| --- | --- | --- | --- | --- | --- | --- | --- | --- | --- | --- | --- |
| CCCCCn1cc(C(=O)NC2CCCCC2)c(=O)c2c(-c3ccccc3)nn(C)c21 | 1 | 23 | 1 | 18 | > 10 | > 10 | > 10 | > 10 |  |  |  |
| Cc1nn(C)c2c1c(=O)c(C(=O)NC1CCCCC1)cn2CCCCC#N | 11 | 28 | 5 | 25 | > 10 | > 10 | > 10 | > 10 |  |  |  |
| C=CCn1cc(C(=O)NC2CCCCC2)c(=O)c2c(C)nn(C)c21 | 42 | 34 | 46 | 27 | > 10 | > 10 | > 10 | > 10 | 58 | 0.587 |  |
| CCOCCn1cc(C(=O)NC2CCCCC2)c(=O)c2c(C)nn(C)c21 | 1 | 14 | 1 | 10 | > 10 | > 10 | > 10 | > 10 |  |  |  |
| CCCCCn1cc(C(=O)NC2CCCCCC2)c(=O)c2c(-c3ccccc3)nn(C)c21 | 1 | 1 | 1 | 1 | > 10 | > 10 | > 10 | > 10 |  |  |  |
| Cc1ccc(Cn2cc(C(=O)NC3CCCCC3)c(=O)c3c(C)nn(C)c32)cc1 | 33 | 35 | 29 | 38 | > 10 | > 10 | > 10 | > 10 |  |  |  |
| CCCCCn1cc(C(=O)Nc2ccc(F)cc2)c(=O)c2c(C)nn(C)c21 | 37 | 44 | 27 | 48 | > 10 | > 10 | > 10 | > 10 |  |  |  |
| CCCCCCC(C)(C)c1cc(OC)c([C@@H]2C=C(CO)[C@H]3C[C@@H]2C3(C)C)c(OC)c1 |  |  |  |  |  |  |  |  |  |  | 400 |
| Cc1nn(C)c2c1c(=O)c(C(=O)NC1CCCCC1)cn2CCN1CCOCC1 | 36 | 16 | 32 | 13 | > 10 | > 10 | > 10 | > 10 |  |  |  |
| CCCCCn1cc(C(=O)Nc2ccc(OC)cc2)c(=O)c2c(C)nn(C)c21 | 33 | 38 | 24 | 46 | > 10 | > 10 | > 10 | > 10 |  |  |  |
